Results gathered from unrelated publications.
Lines come from different studies, so protocols differ. In brackets after ≈: the same amount, converted by molar mass.

| Compound | target or system | test | system | setting | endpoint | result |
| --- | --- | --- | --- | --- | --- | --- |
| O=C(O)c1cn(C2CC2)c2cc(N3CCNCC3)c(F)cc2c1=O | Haemophilus influenzae | microbial growth | – | – | MIC | > 4 µg/mL |
| CC(C)=CCC/C(C)=C/COc1cc(O)cc(O)c1C(=O)c1ccccc1 | – | DPPH scavenging, absorbance | – | 30 min | IC50 | 2330 µM |
| CO/N=C1\CN(c2nc3c(cc2F)c(=O)c(C(=O)O)cn3C2CC2)CC1CN (stereo not drawn) | Haemophilus influenzae | microbial growth | – | – | MIC | 2 µg/mL (≈ 5.14 µM) |
| Cc1cc(C(C)(C)C)c(O)c(C(C)(C)C)c1 | – | DPPH scavenging, absorbance | – | 30 min | IC50 | 308 µM |
| Cc1ccc(C2CC2C(=O)NC(C(N)=O)c2ccccc2)cc1C (stereo not drawn) | Chikungunya virus | viral replication, luciferase | BHK-21 | 16 h | IC50 | > 100 µM |
| CC(Cc1ccc(O)cc1)NCC(O)c1cc(O)cc(O)c1 (stereo not drawn) | THP-1 | TNF-α release, inhibitor | – | 17 h, LPS-stimulated | IC50 | 0.12 µM |
| O=C(Nc1ncc([N+](=O)[O-])s1)c1cc(Cl)ccc1Cl | Chikungunya virus | viral replication, luciferase | BHK-21 | 16 h | IC50 | 8.3 µM |
| O=c1c(O)c(-c2ccc(O[C@@H]3O[C@H](CO)[C@@H](O)[C@H](O)[C@H]3O)c(O)c2)oc2cc(O)cc(O)c12 | – | DPPH scavenging, absorbance | – | – | IC50 | 28.5 µg/mL |
| O=C(NCc1ccc(Cl)cc1)C1CC1c1ccccc1 (stereo not drawn) | Chikungunya virus | viral replication, luciferase | BHK-21 | 16 h | IC50 | > 100 µM |
| C[C@H]1COc2c(N3CCN(C)CC3)c(F)cc3c(=O)c(C(=O)O)cn1c23 | Haemophilus influenzae | microbial growth | – | – | MIC | > 4 µg/mL |
| O=C(Nc1ncc([N+](=O)[O-])s1)c1cccnc1 | Chikungunya virus | viral replication, luciferase | BHK-21 | 16 h | IC50 | > 100 µM |
| CCCCCCCCCOc1ccc2[nH]cc(CCN)c2c1 | FaDu | cell growth or viability | – | 72 h | IC50 | 7.3 µM |
